These results are taken from ChEMBL document CHEMBL2406959, “Synthesis and evaluation of diaryl sulfides and diaryl selenide compounds for antitubulin and cytotoxic activity” (Bioorg Med Chem Lett, 2013).

One assay deals with HT-29. Description: Cytotoxicity against human HT-29 cells after 48 hrs by sulforhodamine B assay. The class given is functional, cell-based. The settings on record: HT-29, 48 h. The method, boiled down: (§1)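 Human 786 (kidney), HT-29 (colon) and PC-3 (prostate) cancer cells exposed to compounds for 48 h at 37 °C.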
In general terms: Sulforhodamine B stains cellular protein and so reports cell mass.

Assay [1] is described as follows: Inhibition of bovine brain tubulin polymerization incubated for 15 mins prior to GTP addition measured after 20 mins by spectrophotometry. Further details: species or system Bos taurus.
Assay [2] is filed under the species Bos taurus. Description: Displacement of [3H]colchicine from bovine brain tubulin at 1 uM after 10 mins by scintillation counting analysis relative to control. On the technique in general: Loss of bound radioactivity is the signal in a displacement assay; it reports binding, not function.
A further assay concerns PC-3. Description: Cytotoxicity against human PC3 cells after 48 hrs by sulforhodamine B assay. In kind it is functional, cell-based. The settings on record: PC-3, 48 h.
Assay [3] in a line: Cytotoxicity against human 786 cells after 48 hrs by sulforhodamine B assay. In kind it is functional, cell-based. The method in brief:
as §1

For a further assay, the system named is MCF7. Description: Cytotoxicity against human MCF7 cells after 96 hrs by sulforhodamine B assay. The settings on record: MCF7, 96 h. In kind it is functional, cell-based. The method, boiled down: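 Human MCF-7 breast cancer cells incubated with compounds for 96 h at 37 °C.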
Assay [4] is filed under the species Bos taurus. Description: Displacement of [3H]colchicine from bovine brain tubulin at 5 uM after 10 mins by scintillation counting analysis relative to control.
Another assay has as its target Tubulin. Description: Inhibition of tubulin (unknown origin) polymerization after 20 mins. The class given is protein-complex assay, Homo sapiens.

Molecules are shown by their SMILES.

As for `COc1ccc(Sc2cc(OC)c(OC)c(OC)c2)cc1N`, the IC50 was determined as 1.31 µM with HT-29; 0.74 µM in assay [1]; 0.53 µM in the assay on PC-3; 1.24 µM in assay [3]; 0.008 µM with MCF7. Besides, the inhibition in the assay listed under Bos taurus [2] turned out to be 74%; in the assay filed under Bos taurus [4] it was 95%.

As to `COc1cccc2c1C(=O)c1c(O)c3c(c(O)c1C2=O)C[C@@](O)(C(=O)CO)C[C@@H]3O[C@H]1C[C@H](N)[C@H](O)[C@H](C)O1` [DOXORUBICIN], the half-inhibitory concentration (IC50) in the assay on HT-29 came out at 0.44 µM; in assay [3], 0.33 µM.

With `COc1ccc([Se]c2cc(OC)c(OC)c(OC)c2)cc1`, the IC50 in the assay with HT-29 amounted to 0.28 µM; in assay [1], 0.62 µM; in the assay with PC-3, 0.08 µM; in assay [3], 0.68 µM; with MCF7, 0.01 µM. Also, the inhibition was 74% in the assay listed under Bos taurus [2] and 94% in the assay listed under Bos taurus [4].

In the case of `COc1ccc(Sc2cc(OC)c(OC)c(OC)c2)cc1[N+](=O)[O-]`, the half-inhibitory concentration (IC50) came out at 0.63 µM with HT-29; 2.8 µM in assay [1]; 0.2 µM in the assay on PC-3; 1.71 µM in assay [3]; 1 µM in the assay on MCF7. In the assay listed under Bos taurus [4], the inhibition is 58%.

In the case of `COc1ccc(/C=C\c2cc(OC)c(OC)c(OC)c2)cc1O` [COMBRETASTATIN A4], the IC50 in the assay on PC-3 is 1 µM; in assay [3] it was 5 µM; in the assay on MCF7, 0.006 µM.

For `COc1ccc([Se][Se]c2ccc(OC)cc2)cc1`, the IC50 with HT-29 was 59.5 µM; in assay [1], 1.7 µM; in the assay on PC-3, 1.99 µM; in assay [3], 20.7 µM; with MCF7, over 10 µM. Moreover, the inhibition in the assay listed under Bos taurus [4] amounted to 34%.

As to `COc1cc(SSc2cc(OC)c(OC)c(OC)c2)cc(OC)c1OC`, the IC50 with HT-29 was 76.5 µM; in assay [1], 5.4 µM; with PC-3, 6.75 µM; in assay [3], 112 µM; in the assay with MCF7 it was over 10 µM. The compound further gave an inhibition in the assay listed under Bos taurus [4] of 9%.

Turning to `COc1ccc([Se]c2ccc(OC)cc2)cc1`, the IC50 in the assay on HT-29 was 210 µM; in assay [1] it was over 20 µM; in the assay on PC-3 it was 8.8 µM; with MCF7 it was over 10 µM.

Compound `COc1ccc(/C=C\c2cc(OC)c(OC)c(OC)c2)cc1[N+](=O)[O-]` displayed an IC50 against Tubulin of 1.8 µM.

The term IC50 denotes the concentration needed to halve the response being measured. For orientation: inhibition means the change of the read-out against control, counted positive when it falls. A high value points to a response far below the control.
